From PubChem
Sampled rows, rich in hits. Any-hit rate of the full collection: about 2.5%.
Dyrk1A ADPGlo: Dyrk1A (rat) kinase inhibition | Q63470 | AID 504441 | inhibition, % at 12.5 µM | ADP-Glo luminescence, NFATc1 peptide | hit rate 0.43% among 310,000;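 further: plate controls were vehicle with enzyme for no effect and no enzyme for full effect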
NSD2 inh: NSD2 (human) methyltransferase inhibition; O96028; NSD2 peptide methylation, AlphaScreen, 120 min; inhibition, % at 12.5 µM; hit rate 0.54% among 310,000
CDK5 inh: inhibitors of human CDK5/p35 kinase. Q00535+Q15078. Recombinant CDK5/p35, ADP-Glo luminescence, 60 min. inhibition, % at 10 µM. hit rate 0.01% among 330,000;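 active means highest replicate inhibition of at least 50% and at least 75% of replicates reaching 50%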;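 further: plate controls were DMSO neutral control for no effect and GW8510 at 10 µM for full effect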
dFosB act: mouse delta FosB homodimer activation; P13346; purified delta FosB, TAMRA-CDK5 oligo fluorescence polarization; percent of positive-control signal above neutral wells; activation, % at 25 µM; hit rate 0.99% among 340,000;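 active means mean activation above about 17%, with every replicate also reaching it, limit read from the data, passing the limit was not always enough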
SR-BI DiI inh: inhibitors of mouse SR-BI mediated HDL lipid uptake. ldlA[mSR-BI] CHO cells, DiI-HDL uptake fluorescence, 3 h. inhibition, % at 12.5 µM. hit rate 0.96% among 320,000. AID 488896;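 active means mean replicate inhibition of at least 70% and a set share of replicates each scoring 70 or more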;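 further: 0% = median of neutral control wells and 100% = median of positive control wells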
Target sequence (Q61009 whole entry, looked up): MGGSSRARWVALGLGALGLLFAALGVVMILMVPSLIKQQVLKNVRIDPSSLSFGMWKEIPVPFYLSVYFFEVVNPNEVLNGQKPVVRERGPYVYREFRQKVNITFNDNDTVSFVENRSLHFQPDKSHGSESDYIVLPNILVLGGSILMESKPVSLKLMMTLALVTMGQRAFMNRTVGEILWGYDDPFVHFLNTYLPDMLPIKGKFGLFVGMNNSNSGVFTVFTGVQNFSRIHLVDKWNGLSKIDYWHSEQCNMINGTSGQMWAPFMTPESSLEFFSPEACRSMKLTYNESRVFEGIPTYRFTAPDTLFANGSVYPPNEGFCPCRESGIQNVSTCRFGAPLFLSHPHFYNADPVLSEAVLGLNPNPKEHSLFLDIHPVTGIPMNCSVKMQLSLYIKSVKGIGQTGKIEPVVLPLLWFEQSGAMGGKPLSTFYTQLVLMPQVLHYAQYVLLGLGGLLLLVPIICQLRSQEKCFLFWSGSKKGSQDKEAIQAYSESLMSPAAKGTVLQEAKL
SR-BI DiI-HDL act: enhances SR-BI lipid uptake from DiI-HDL; CHO ldlA[mSR-BI] cells, DiI-HDL uptake fluorescence, 3 h; 100 = double the neutral-control signal; activation, % at 12.5 µM; hit rate 0.096% among 320,000;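 active means mean replicate activation of at least 60% and every replicate at or above 60%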;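 further: 0% = median plate neutral-control signal and 100% = twice that signal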
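material = CHO ldlA[mSR-BI] cells | medium = Ham's F12 with 0.5% BSA, HEPES 25 mM, pH 7.4 | reagent = fluorescent DiI-HDL, 10 µg/mL final | compound dosing = single-point compound dose | incubation = 3 h, 37 °C | measured by = bottom-read fluorescence, 550/595 nm | measure = HDL uptake via cellular fluorescence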
Active calls of the source: *; / = no result shown. Unless noted, no stated cut-off is given here; in the data, active means inhibition above about 50%; inactive means the rest.

SMILES | Dyrk1A ADPGlo | NSD2 inh | CDK5 inh | dFosB act | SR-BI DiI inh | SR-BI DiI-HDL act
COCCn1cnc2c1c(=O)[nH]c(=O)n2Cc1ccccc1 | -2.0 | -2.1 | 1.7 | -8.0 | / | /
CC(=O)Nc1cc(-c2ccc(C(=O)N3CCOCC3)cc2)cn2c(-c3cccc(C(F)(F)F)c3)cnc12 | / | 25.8 | / | / | / | /
CSC(=Nc1ccccc1)N=C(SCc1ccccc1)N(C)C | -2.4 | 6.3 | -1.2 | -4.2 | 86.0* | -86.0
O=c1sc2ccccc2c(N2CCCC2)c1[N+](=O)[O-] | 32.0 | -1.5 | 1.1 | 0.9 | 1.0 | -1.0
COc1ccc(C(=O)Nc2cccc(/C(C)=N/NC(=O)c3ccc([N+](=O)[O-])c(C)c3)c2)cc1OC | 1.0 | -1.0 | -0.7 | 0.1 | 86.1* | -86.1
COc1cc(/C=C2\SC(=O)N(CC(=O)Nc3cccc(C)c3)C2=O)ccc1OC(C)C(=O)O (centres undefined) | 1.1 | 1.3 | 3.4 | 1.3 | 30.2 | -30.2
COc1ccc(-n2nc(C(=O)NCC(=O)Nc3cc(Cl)c(OC)cc3OC)c3ccccc3c2=O)cc1 | -3.4 | -1.4 | -3.1 | 2.6 | 84.3* | -84.3
O=C(CCCN1C(=O)/C(=C\c2cccs2)SC1=S)Nc1ccc(O)cc1 | -3.2 | 7.7 | -0.2 | -0.4 | / | /
COc1ccccc1CC(=O)Nc1cc2oc3ccccc3c2cc1OC | -4.7 | -5.0 | -1.6 | 1.3 | 86.5* | -86.5
COc1ccccc1N1CCN(C(=O)CCC(=O)N2CCN(c3ccccc3OC)CC2)CC1 | -2.1 | 0.6 | -1.1 | -1.9 | 70.3* | -70.3
Cc1ccc(C(=O)NNC(=O)c2ccccc2O)cc1S(=O)(=O)N1CCCCC1 | 1.7 | 0.9 | -0.4 | -3.2 | 78.2* | -78.2
CCOCCCNC(=O)c1ccc2nc(-c3ccc(OC)c(OC)c3)c(-c3ccc(OC)c(OC)c3)nc2c1 | -3.9 | -6.9 | -0.1 | -14.8 | 62.2 | -62.2
COc1ccc(-c2nn(C)c3sc(C(=O)NCCN(C)C)cc23)cc1OC | 1.7 | 1.9 | 0.6 | 50.6* | -10.8 | 10.8
Cc1cccc(N2CCN(C(=S)Nc3ccc4nc(N5CCN(C)CC5)cc(C)c4c3)CC2)c1C | -7.0 | / | 1.9 | -16.5 | 89.0* | -89.0
CCOc1ccc(C(=O)NCC(=O)OCc2cc(C(C)=O)ccc2OC)cc1 | 0.3 | -1.6 | -0.6 | -1.7 | 70.8* | -70.8
O=C(NCCS(=O)(=O)NCc1ccccc1Cl)c1ccccc1 | / | 0.0 | 0.9 | 4.7 | -27.8 | 27.8
Cc1cccc(C(=O)Oc2coc(CSc3nnc(NC(=O)C4CC4)s3)cc2=O)c1 | 3.1 | -0.1 | 1.6 | 7.2 | -15.8 | 15.8
COc1cc(/C=C2\COC/C(=C\c3cc(OC)c(OC)c(OC)c3)C2=O)cc(OC)c1OC | -5.3 | 2.9 | -0.6 | -3.5 | 83.3* | -83.3
COc1cc(S(=O)(=O)Nc2ccc(C)cc2)ccc1N=Cc1c(C)[nH]n(-c2ccc(C)cc2)c1=O | 0.1 | -0.9 | -2.0 | 0.5 | 21.8 | -21.8
Cc1ccc2nc(-c3ccc(O)cc3)oc2c1 | -3.7 | -1.4 | -1.0 | 3.5 | 13.5 | -13.5
COc1ccc(/C=C2/SC(=S)N(CCCC(=O)Nc3ccccc3C(=O)O)C2=O)cc1 | 5.9 | 45.9 | -3.9 | -6.9 | / | /
COc1cc(NC(=O)c2cc(C3CC3)on2)c(OC)cc1Cl | 6.7 | / | 0.0 | 1.0 | 80.8* | -80.8
COc1cc(/C=C/C(=O)N2CCN(CC(O)COc3ccccc3)CC2)cc(OC)c1OC (centres undefined) | 0.9 | -1.3 | 2.0 | 1.1 | 79.2* | -79.2
CCOc1ccc(OCC)c(NC(=O)Nc2ccc3c(c2)N(C)C(=O)CS3)c1 | -4.5 | / | 0.3 | -12.1 | 87.6* | -87.6
COCCNC(=S)N/N=C(\C)CCc1ccc2c(c1)OCO2 | -5.7 | 1.8 | -5.2 | -16.0 | 45.9 | -45.9
SMILES | Dyrk1A ADPGlo | NSD2 inh | CDK5 inh | dFosB act | SR-BI DiI inh | SR-BI DiI-HDL act
CCOC(=O)N1CCc2cc(OC)c(OC)c3c2c1cc1cc(OC)c(OC)cc13 | 7.3 | 11.6 | -2.4 | -30.0 | 86.3* | -86.3
Cc1cc(NC(=O)CSc2nnnn2-c2ccc(C)c(C)c2)no1 | -2.8 | 1.0 | -0.2 | -6.7 | 8.0 | -8.0
COc1ccc(OC)c(Nc2nc(-c3cccs3)cs2)c1 | 2.2 | / | 2.0 | -3.7 | 91.7* | -91.7
COc1ccccc1/C=C1\SC(=S)N(CCC(=O)NNC(=O)c2ccccc2O)C1=O | -2.7 | 1.0 | -2.2 | 15.9 | 124.3* | /
Cc1ccc2[nH]c(C(=O)N/N=C/c3ccccc3O)c(C)c2c1 | -7.5 | 0.1 | 1.5 | -9.5 | 132.1* | -132.1
CCc1nc2c(nnn2Cc2ccc(F)cc2)c(=O)[nH]1 | -3.5 | -3.1 | 0.2 | 3.6 | -11.4 | 11.4
CC1=[N+](C)c2ccc3ccccc3c2C1(C)C | -1.1 | 14.0 | 0.3 | -6.8 | -222.8 | 222.8*
CCc1ccc(NC(=O)NNC(=O)c2ccc3ccccc3c2O)cc1 | 2.4 | 3.4 | -0.9 | 6.7 | -6.6 | 6.6
CC1CCN(C(=O)CN(c2ccc3c(c2)OCCO3)S(=O)(=O)c2ccccc2)CC1 | 0.0 | 25.8 | 0.2 | -7.6 | / | /
C/C(=N\NC(=O)c1cccc(N/N=C(\C)c2cc(O)ccc2O)c1)c1cc(O)ccc1O | 4.4 | 2.5 | 1.2 | -11.5 | 84.6* | -84.6
CCN(CC)S(=O)(=O)c1cc(NC(=O)c2ccc(Br)s2)ccc1C | 0.1 | 1.4 | 0.1 | -9.2 | 75.1* | -75.1
CC(C)N(C(=O)CSc1nnc(C2CC2)n1C1CC1)c1ccccc1 | -2.6 | -0.9 | 1.0 | 2.8 | 17.5 | -17.5
O=C(/C=C/c1cccnc1)c1ccc(F)cc1 | / | 13.2 | / | / | / | /
Cc1nc(NC(=O)CC(C)C)sc1-c1csc(Nc2ccc(Cl)cc2)n1 | 10.8 | / | 1.0 | 1.9 | 73.1* | -73.1
Cc1nc(Cl)sc1C(=O)Nc1cccc(Cl)c1 | 1.4 | -2.7 | 1.7 | 4.1 | 20.2 | -20.2
CC(C)(C)C(=O)Nc1ccc(C(=O)N/N=C/c2ccccc2OC(=O)c2ccccc2)cc1 | -1.4 | 1.2 | -1.1 | 7.4 | 122.4* | -122.4
COc1ccc(C)cc1Nc1nc(-c2c[nH]c3ccccc23)cs1 | 5.7 | -1.4 | 0.3 | 26.8* | 36.3 | -36.3
Cc1cc(C)cc(NC(=O)/C(C#N)=C/c2cn(CC(=O)NCc3ccco3)c3ccccc23)c1 | -0.7 | 1.4 | 0.2 | 33.2* | 43.3 | -43.3
COc1ccc(CNC(=O)C2CCN(c3nnc(N4CCCC4=O)s3)CC2)cc1 | -0.5 | / | -0.3 | -4.6 | -8.5 | 8.5
COc1cc(/C=C2\CCCc3c2nc2ccccc2c3C(=O)O)cc([N+](=O)[O-])c1O | -0.7 | 32.6 | 0.7 | -3.7 | / | /
C=CCN1C/C(=C/c2ccccc2)N2C(=O)CC(c3ccccc3)N=C12 (centres undefined) | / | -0.1 | / | / | / | /
Cc1cc(C)c2nc(NNC(=O)c3ccc(S(=O)(=O)N4CC(C)CC(C)C4)cc3)sc2c1 (centres undefined) | 7.0 | / | 0.0 | -7.0 | 138.7* | -138.7
